Each structure is given as a SMILES string.

The values below come from ChEMBL document CHEMBL1156229, “Pharmacophore development and application toward the identification of novel, small-molecule autotaxin inhibitors” (J Med Chem, 2010).

For experiment [1], the target named is T1, Autotaxin (Homo sapiens, UniProt Q13822). The experiment is described as follows: Inhibition of human recombinant C-terminal FLAG-tagged autotaxin expressed in baculovirus-infected Sf9 cells assessed as FS-3 hydrolysis. In outline:
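Dose response: final inhibitor 30, 10, 3, 1, 0.3, 0.1, 0.03 μM, plus 0.01 and 0.003 μM for some compounds; purified human ATX 8.3 nM, 1 μM FS-3, 30 μM fatty acid free BSA, Tris pH 8 buffer, 37 °C. Fluorescence ex 485/em 538 every 2 min; percent activity vs vehicle at 1 h after no-ATX background subtraction; mean of three wells.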

Experiment [2] concerns the target T1, Autotaxin. The experiment is described as follows: Inhibition of human recombinant C-terminal FLAG-tagged autotaxin expressed in baculovirus-infected Sf9 cells assessed as FS-3 hydrolysis at 10 uM relative to control. In outline:
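Single-dose screen: inhibitor 10 μM final, purified recombinant human ATX 8.3 nM, FS-3 1 μM, fatty acid free BSA 30 μM in Tris pH 8 buffer (1 mM MgCl2, 1 mM CaCl2, 3 mM KCl, 140 mM NaCl), 37 °C. Fluorescence (ex 485/em 538) read every 2 min; percent activity vs vehicle after no-ATX subtraction at 1 h; mean ± SD of three wells.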

For the compound `CC(=O)Nc1ccc(/C=C/c2ccc(NC(=O)Nc3ccc(/C=C/c4ccc(NC(C)=O)cc4S(=O)(=O)O)c(S(=O)(=O)O)c3)cc2S(=O)(=O)O)c(S(=O)(=O)O)c1`, the IC50 on Autotaxin [1] worked out at 23 µM. Besides, at Autotaxin [2], the inhibition was 49%.
The corresponding values for `COc1cc(NC(=O)c2ccc(NC(=O)c3ccc(N)cc3)cc2)c(OC)cc1/N=N/c1cc(C)c(/N=N/c2cc(S(=O)(=O)O)c3cccc(S(=O)(=O)O)c3c2)cc1C` are 7.6 µM and 53%.
The corresponding values for `COc1ccccc1/N=N/c1c(S(=O)(=O)O)cc2cc(NC(=O)Nc3ccc4c(O)c(/N=N/c5c(N)ccc6cc(S(=O)(=O)O)ccc56)c(S(=O)(=O)O)cc4c3)ccc2c1O` are 11.6 µM and 84%.
The corresponding values for `Nc1c(S(=O)(=O)O)cc2cc(S(=O)(=O)O)ccc2c1/N=N/c1ccc(-c2ccc(/N=N/c3c(N)c(S(=O)(=O)O)cc4cc(S(=O)(=O)O)ccc34)c(S(=O)(=O)O)c2)cc1` are 12.6 µM and 51%.
Take `Nc1ccc2cc(S(=O)(=O)O)cc(O)c2c1/N=N/c1ccc(-c2ccc(/N=N/c3c(S(=O)(=O)O)cc4cc(S(=O)(=O)O)c(/N=N/c5ccc([N+](=O)[O-])cc5)c(N)c4c3O)cc2)cc1`: at Autotaxin [1], the IC50 amounted to 17.4 µM. Besides, at Autotaxin [2], the inhibition was found to be 57%.
`CC(=O)Nc1cc(/N=N/c2ccc(NC(=O)c3ccc(N)cc3)cc2C)c(S(=O)(=O)O)cc1/N=N/c1ccc(/N=N/c2ccc(S(=O)(=O)O)cc2)cc1`: on Autotaxin [1], the IC50 turned out to be 5.4 µM. The inhibition on Autotaxin [2] worked out at 74%.
With `O=S(=O)([O-])c1cccc2c1c(Nc1ccccc1)cc1c2nc2cc(S(=O)(=O)O)c(Nc3ccccc3)cc2[n+]1-c1ccccc1`, on Autotaxin [1], the IC50 turned out to be 9.3 µM. Also, on Autotaxin [2], the inhibition was 51%.
On the same counts, the results for `Cc1cc(-c2ccc(/N=N/c3c(N)c(S(=O)(=O)O)cc4cc(S(=O)(=O)O)ccc34)c(C)c2)ccc1/N=N/c1cc(S(=O)(=O)O)c2ccccc2c1N` are 13.4 µM and 68%.
The corresponding values for `COc1cc(/N=N/c2c(S(=O)(=O)O)cc3cc(NC(=O)Nc4ccc5c(O)c(/N=N/c6ccc7cc(S(=O)(=O)O)ccc7c6)c(S(=O)(=O)O)cc5c4)ccc3c2O)c(C)cc1N` are 13.8 µM and 70%.
Turning to `Nc1c(/N=N/c2ccc(-c3ccc(/N=N/c4c(S(=O)(=O)O)cc5cc(S(=O)(=O)O)c(/N=N/c6ccccc6)c(O)c5c4N)cc3)cc2)ccc2c(S(=O)(=O)O)cccc12`, at Autotaxin [1], the IC50 is 2.42 µM. Besides, at Autotaxin [2], the inhibition was 75%.
The corresponding values for `Cc1ccc(/N=N/c2c(S(=O)(=O)O)cc3cc(NC(=O)Nc4ccc5c(O)c(/N=N/c6ccc7cc(S(=O)(=O)O)ccc7c6)c(S(=O)(=O)O)cc5c4)ccc3c2O)c(C)c1` are 18.6 µM and 67%.
The corresponding values for `Cc1cc(/C(=C2C=C/C(=N\c3ccc(S(=O)(=O)O)cc3)C=C\2)c2ccc(Nc3ccc(S(=O)(=O)O)cc3)cc2)cc(S(=O)(=O)O)c1N` are 8.7 µM and 55%.
With `O=C(Nc1ccc2cc(S(=O)(=O)O)ccc2c1)c1ccc(/N=N/c2c(S(=O)(=O)O)cc3cc(S(=O)(=O)O)cc(NC(=O)c4ccccc4)c3c2O)cc1`, on Autotaxin [1], the IC50 came to 8.9 µM. Moreover, the inhibition on Autotaxin [2] stood at 72%.
The corresponding values for `Nc1ccc2cc(S(=O)(=O)O)cc(O)c2c1/N=N/c1ccc(NC(=O)c2ccc(C(=O)Nc3ccc(/N=N/c4c(N)ccc5cc(S(=O)(=O)O)cc(O)c45)c(S(=O)(=O)O)c3)cc2)cc1S(=O)(=O)O` are 9.8 µM and 52%.
On to `Cc1ccccc1/N=N/c1c(S(=O)(=O)O)cc2cc(NC(=O)Nc3ccc4c(O)c(/N=N/c5ccc6cc(S(=O)(=O)O)ccc6c5)c(S(=O)(=O)O)cc4c3)ccc2c1O`, for which the IC50 at Autotaxin [1] stood at 11.6 µM. Moreover, the inhibition on Autotaxin [2] was found to be 71%.
Regarding `Cc1ccc(Nc2cccc3c2C(=O)c2cccc(Nc4ccc(C)cc4S(=O)(=O)O)c2C3=O)c(S(=O)(=O)O)c1`, the inhibition on Autotaxin [2] was 6%.
Regarding `COc1cc(/N=N/c2cc(S(=O)(=O)O)cc3cc(S(=O)(=O)O)cc(O)c23)c(C)cc1/N=N/c1c(S(=O)(=O)O)cc2cc(Nc3ccccc3)ccc2c1O`, the IC50 at Autotaxin [1] came out at 37.6 µM. Also, on Autotaxin [2], the inhibition turned out to be 53%.
For the compound `COc1cc(/N=N/c2ccc(/N=N/c3cc(S(=O)(=O)O)ccc3S(=O)(=O)O)c(C)c2)c(C)cc1/N=N/c1ccc(NC(=O)c2ccc(N)cc2)cc1C`, the inhibition at Autotaxin [2] was 39%.
With `Cc1c(N)cc(S(=O)(=O)O)c(/N=N/c2ccc(-c3ccc(/N=N/c4c(S(=O)(=O)O)cc5cc(S(=O)(=O)O)c(/N=N/c6cccc([N+](=O)[O-])c6)c(N)c5c4O)cc3)cc2)c1N`, at Autotaxin [1], the IC50 was 5.9 µM. In addition, the inhibition at Autotaxin [2] was 68%.
Regarding `Cc1ccc(C(=O)Nc2ccc(S(=O)(=O)O)c3cc(S(=O)(=O)O)cc(S(=O)(=O)O)c23)cc1NC(=O)c1cccc(NC(=O)Nc2cccc(C(=O)Nc3cc(C(=O)Nc4ccc(S(=O)(=O)O)c5cc(S(=O)(=O)O)cc(S(=O)(=O)O)c45)ccc3C)c2)c1`, the inhibition at Autotaxin [2] was found to be 27%.
For `O=C(Nc1cc(S(=O)(=O)O)cc2cc(S(=O)(=O)O)c(/N=N/c3cc(Nc4nc(O)nc(Nc5ccc(S(=O)(=O)O)cc5)n4)ccc3S(=O)(=O)O)c(O)c12)c1ccccc1`, the IC50 at Autotaxin [1] was determined as 7.3 µM. For the same compound, the inhibition at Autotaxin [2] worked out at 76%.
`O=C(Nc1ccc(S(=O)(=O)O)cc1)c1ccc(/N=N/c2cc(S(=O)(=O)O)c3ccccc3c2O)cc1`: the inhibition on Autotaxin [2] came to 1%.
As for `O=C(Nc1ccc(/C=C/c2ccc(NC(=O)c3cc(S(=O)(=O)O)c4cccnc4c3O)cc2S(=O)(=O)O)c(S(=O)(=O)O)c1)c1cc(S(=O)(=O)O)c2cccnc2c1O`, the IC50 on Autotaxin [1] was found to be 7.4 µM. The inhibition on Autotaxin [2] was determined as 53%.
On the same counts, the results for `Cc1cccc(/N=N/c2c(S(=O)(=O)O)cc3cc(NC(=O)Nc4ccc5c(O)c(/N=N/c6ccc7cc(S(=O)(=O)O)ccc7c6)c(S(=O)(=O)O)cc5c4)ccc3c2O)c1` are 12 µM and 80%.
Turning to `O=C1c2ccc(S(=O)(=O)O)cc2C(=O)c2c(Nc3ccccc3)ccc(Nc3ccc(S(=O)(=O)O)cc3)c21`, the inhibition on Autotaxin [2] stood at 6%.
As to `Cc1ccc(C)c(/N=N/c2c(S(=O)(=O)O)cc3cc(NC(=O)Nc4ccc5c(O)c(/N=N/c6ccc7cc(S(=O)(=O)O)ccc7c6)c(S(=O)(=O)O)cc5c4)ccc3c2O)c1`, the IC50 at Autotaxin [1] was found to be 15.5 µM. In addition, on Autotaxin [2], the inhibition turned out to be 65%.
As to `COc1ccc(NS(=O)(=O)c2ccc(NC(CNC(C)S(=O)(=O)O)S(=O)(=O)O)cc2)cc1` (stereo not given), the inhibition on Autotaxin [2] is 4%.
With `Nc1cc(C(=O)Nc2ccc(S(=O)(=O)O)cc2)ccc1C(=O)Nc1ccc(S(=O)(=O)O)cc1`, the inhibition on Autotaxin [2] was -2%.
Same read-out and setting: then `O=C(O)c1cc(O)c(O)c(OC(=O)c2cc(O)c(O)c(O)c2CNc2ccc3cc(S(=O)(=O)O)cc(S(=O)(=O)O)c3c2)c1`, with 2%.
On to `COc1ccccc1/N=N/c1c(S(=O)(=O)O)cc2cc(NC(=O)Nc3ccc4c(O)c(/N=N/c5ccc(S(=O)(=O)O)cc5C)c(S(=O)(=O)O)cc4c3)ccc2c1O`, for which the IC50 at Autotaxin [1] was 18.2 µM. Moreover, the inhibition on Autotaxin [2] was determined as 59%.
The corresponding values for `O=C(Nc1ccc2c(O)c(/N=N/c3ccccc3)c(S(=O)(=O)O)cc2c1)Nc1ccc2c(O)c(/N=N/c3ccc4cc(S(=O)(=O)O)ccc4c3)c(S(=O)(=O)O)cc2c1` are 19.1 µM and 61%.
The corresponding values for `COc1cc(/N=N/c2ccc3cc(S(=O)(=O)O)cc(S(=O)(=O)O)c3c2)ccc1/N=N/c1ccc(NC(=O)c2ccc(NC(=O)c3ccccc3)cc2)cc1C` are 1.7 µM and 77%.
`COc1cc(S(=O)(=O)O)ccc1/N=N/C(=N\Nc1ccc(S(=O)(=O)O)cc1OC)C(N)=O`: the inhibition on Autotaxin [2] is -1%.
For `Nc1ccc2cc(S(=O)(=O)O)c(/N=N/c3ccc(-c4ccc(/N=N/c5c(S(=O)(=O)O)cc6cc(S(=O)(=O)O)c(/N=N/c7cccc([N+](=O)[O-])c7)c(N)c6c5O)cc4)cc3)c(O)c2c1`, the IC50 on Autotaxin [1] turned out to be 28.1 µM. Moreover, the inhibition at Autotaxin [2] came out at 65%.
`Nc1cccc(/N=N/c2c(S(=O)(=O)O)cc3cc(NC(=O)Nc4ccc5c(O)c(/N=N/c6cccc(N)c6)c(S(=O)(=O)O)cc5c4)ccc3c2O)c1`: at Autotaxin [2], the inhibition is 32%.
Same read-out and setting: then `O=C(N/N=C/c1ccc(O)c(S(=O)(=O)O)c1)N/N=C/c1ccc(O)c(S(=O)(=O)O)c1`, with 6%.
Same read-out and setting: then `Nc1ccc(C(=O)Nc2ccc(NC(=O)Nc3ccc(NC(=O)c4ccc(N)cc4)c(S(=O)(=O)O)c3)cc2S(=O)(=O)O)cc1`, with 12%; and `COc1cc(/N=N/c2cccc(S(=O)(=O)O)c2)ccc1NC(=O)Nc1ccc(/N=N/c2ccc(O)c(C(=O)O)c2)cc1`, with 21%.
As for `O=C(Nc1ccc(C(=O)Nc2ccc3c(O)cc(S(=O)(=O)O)cc3c2)cc1)c1ccccc1`, the inhibition at Autotaxin [2] was 21%.
In the case of `CC(=O)Nc1cc(S(=O)(=O)O)cc2cc(S(=O)(=O)O)c(/N=N/c3ccc(C(=O)Nc4ccc5cc(S(=O)(=O)O)ccc5c4)cc3)c(O)c12`, the inhibition at Autotaxin [2] came out at 29%.
Consider `CC(=O)Nc1cc(S(=O)(=O)O)cc2cc(S(=O)(=O)O)c(/N=N/c3ccc(C(=O)Nc4ccc(S(=O)(=O)O)cc4)cc3)c(O)c12`, for which, on Autotaxin [2], the inhibition worked out at 17%.
With `Nc1ccc(C(=O)Nc2cccc(C(=O)Nc3ccc4c(O)c(/N=N/c5ccc(/N=N/c6ccc(S(=O)(=O)O)cc6)cc5)c(S(=O)(=O)O)cc4c3)c2)cc1`, the inhibition at Autotaxin [2] turned out to be 39%.
The same measure, in the same setting: then `O=C1Nc2ccc(S(=O)(=O)O)cc2/C1=N/Nc1ccccc1[N+](=O)[O-]`, with 8%; and `COc1ccc(/C=N/NC(=O)C(=O)N/N=C/c2ccc(OC)c(S(=O)(=O)O)c2)cc1S(=O)(=O)O`, with 0%; and `O=C(Nc1ccccc1)C(=N/Nc1cc(S(=O)(=O)O)ccc1O)/N=N/c1cc(S(=O)(=O)O)ccc1O`, with 0%.

For orientation: IC50 means the midpoint of a concentration-inhibition curve. In general, inhibition refers to the relative decrease from the control value, in per cent.
